Measurements published in ChEMBL document CHEMBL4251664, “Biocompatible Boron-Containing Prodrugs of Belinostat for the Potential Treatment of Solid Tumors” (ACS Med Chem Lett, 2018).
Each block holds one compound with its values, some of them ahead of it.

Columns and labels:
[1] = system: MCF7; experiment: Antiproliferative activity against human MCF7 cells after 72 hrs by resazurin dye based fluorescence assay; assay type: functional, cell-based; conditions: MCF7, 72 h
[2] = system: Mus musculus; experiment: Toxicity in ovariectomized nu/nu mouse implanted with human MCF7 cells assessed as effect on body weight at 10 mg/kg, sc administered once daily for 22 days; assay type: organism-based; conditions: in vivo, 528 h
Procedure, shortened: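 MCF-7 xenograft in mice, dosed 10 mg/kg/day by subcutaneous injection alongside a vehicle group. Treatment ran 22 days. Body weights were compared with the vehicle group, and tumour volume was measured over the same period. At the end, mice were sacrificed and tumours removed.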

[3] = system: A549; experiment: Antiproliferative activity against human A549 cells after 72 hrs by resazurin dye based fluorescence assay; assay type: functional, cell-based; conditions: A549, 72 h
[4] = Drug uptake in tumor of ovariectomized nu/nu mouse implanted with human MCF7 cells at 10 mg/kg, sc administered once daily for 22 days measured post last dose by HPLC-MS/MS analysis; assay type: ADME, organism-based, Neoplasm; conditions: female, read-out: Drug uptake
Procedure, shortened: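 After 22 days of 10 mg/kg/day subcutaneous dosing in MCF-7 xenograft mice, animals were sacrificed. Tumours were excised, homogenized and extracted, then analysed by HPLC–MS/MS for belinostat and the free boronic acid. Results are expressed as ng/g tissue.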

[5] = system: MDA-MB-231; experiment: Antiproliferative activity against human MDA-MB-231 cells after 72 hrs by resazurin dye based fluorescence assay; assay type: functional, cell-based; conditions: MDA-MB-231, 72 h
[6] = system: MCF7; experiment: Antitumor activity against human MCF7 cells implanted in ovariectomized nu/nu mouse assessed as tumor volume at 10 mg/kg, sc administered once daily for 22 days measured post last dose relative to control; assay type: functional
[7] = system: MCF7; experiment: Antitumor activity against human MCF7 cells implanted in ovariectomized nu/nu mouse assessed as tumor growth inhibition at 10 mg/kg, sc administered once daily for 22 days measured post last dose relative to control; assay type: functional; conditions: 528 h, read-out: TGI
[8] = system: MCF7; experiment: Antitumor activity against human MCF7 cells implanted in ovariectomized nu/nu mouse assessed as tumor volume at 10 mg/kg, sc administered once daily for 22 days measured on day 12 during compound dosing (reference value: 869 +/- 173 mm3); assay type: functional
[9] = system: MCF-10A; experiment: Cytotoxicity against human MCF10A cells assessed as reduction in cell proliferation at 10 uM after 72 hrs by resazurin dye based fluorescence assay
[10] = system: MCF7; experiment: Antitumor activity against human MCF7 cells implanted in ovariectomized nu/nu mouse assessed as tumor volume at 10 mg/kg, sc administered once daily for 22 days measured post last dose (reference value: 869 +/- 173 mm3); assay type: functional
[11] = system: MCF7; experiment: Antitumor activity against human MCF7 cells implanted in ovariectomized nu/nu mouse assessed as tumor weight at 10 mg/kg, sc administered once daily for 22 days measured post last dose (reference value: 743 +/- 142 mg); assay type: functional
[12] = system: HeLa; experiment: Antiproliferative activity against human HeLa cells after 72 hrs by resazurin dye based fluorescence assay; assay type: functional, cell-based
[13] = Drug level in human HeLa cells treated with (E)-3-(3-(N-phenylsulfamoyl)phenyl)-N-(4-(4,4,5,5-tetramethyl-1,3,2-dioxaborolan-2-yl)benzyloxy)acrylamide measured after 1 to 6 days by UHPLC-MS/MS analysis; assay type: ADME, cell-based
Procedure, shortened: (§1)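 MDA-MB-231 or HeLa cells were incubated with the pinacol boronate prodrug, and culture medium was sampled daily from day 1 to day 6. The prodrug, boronic acid forms and belinostat were separated, identified and quantified by HPLC coupled to an Orbitrap mass spectrometer. Results are in ng/mL as mean ± SEM of triplicate experiments.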

[14] = Drug level in human MDA-MB-231 cells treated with (E)-3-(3-(N-phenylsulfamoyl)phenyl)-N-(4-(4,4,5,5-tetramethyl-1,3,2-dioxaborolan-2-yl)benzyloxy)acrylamide measured after 1 to 6 days by UHPLC-MS/MS analysis; assay type: ADME, cell-based; procedure, shortened: as §1
[15] = system: MDA-MB-231; experiment: Prodrug conversion in human MDA-MB-231 cells assessed as belinostat level after 6 days by UHPLC-MS/MS analysis; assay type: ADME, cell-based; conditions: mda-mb-231, 144 h; procedure, shortened: as §1
[16] = system: MDA-MB-231; experiment: Prodrug conversion in human MDA-MB-231 cells assessed as (E)-3-((3-(3-(N-phenylsulfamoyl)phenyl)acrylamidooxy)methyl)phenylboronic acid level after 3 days by UHPLC-MS/MS analysis; assay type: ADME, cell-based; conditions: mda-mb-231, 72 h; procedure, shortened: as §1
[17] = system: MDA-MB-231; experiment: Prodrug conversion in human MDA-MB-231 cells assessed as belinostat level after 3 days by UHPLC-MS/MS analysis; assay type: ADME, cell-based; conditions: mda-mb-231, 72 h; procedure, shortened: as §1
[18] = system: MDA-MB-231; experiment: Prodrug conversion in human MDA-MB-231 cells assessed as belinostat level after 2 days by UHPLC-MS/MS analysis; assay type: ADME, cell-based; conditions: mda-mb-231, 48 h; procedure, shortened: as §1
[19] = system: HeLa; experiment: Prodrug conversion in human HeLa cells assessed as (E)-3-((3-(3-(N-phenylsulfamoyl)phenyl)acrylamidooxy)methyl)phenylboronic acid level after 3 days by UHPLC-MS/MS analysis; assay type: ADME, cell-based; conditions: 72 h; procedure, shortened: as §1
[20] = system: HeLa; experiment: Prodrug conversion in human HeLa cells assessed as (E)-3-((3-(3-(N-phenylsulfamoyl)phenyl)acrylamidooxy)methyl)phenylboronic acid level after 4 days by UHPLC-MS/MS analysis; assay type: ADME, cell-based; conditions: 96 h; procedure, shortened: as §1
[21] = system: HeLa; experiment: Prodrug conversion in human HeLa cells assessed as (E)-3-((3-(3-(N-phenylsulfamoyl)phenyl)acrylamidooxy)methyl)phenylboronic acid level after 2 days by UHPLC-MS/MS analysis; assay type: ADME, cell-based; conditions: 48 h; procedure, shortened: as §1
[22] = system: HeLa; experiment: Prodrug conversion in human HeLa cells assessed as (E)-3-((3-(3-(N-phenylsulfamoyl)phenyl)acrylamidooxy)methyl)phenylboronic acid level after 6 days by UHPLC-MS/MS analysis; assay type: ADME, cell-based; conditions: 144 h; procedure, shortened: as §1
[23] = system: MDA-MB-231; experiment: Prodrug conversion in human MDA-MB-231 cells assessed as (E)-3-((3-(3-(N-phenylsulfamoyl)phenyl)acrylamidooxy)methyl)phenylboronic acid level after 5 days by UHPLC-MS/MS analysis; assay type: ADME, cell-based; conditions: mda-mb-231, 120 h; procedure, shortened: as §1
[24] = system: MDA-MB-231; experiment: Prodrug conversion in human MDA-MB-231 cells assessed as belinostat level after 1 day by UHPLC-MS/MS analysis; assay type: ADME, cell-based; conditions: mda-mb-231, 24 h; procedure, shortened: as §1
[25] = system: HeLa; experiment: Prodrug conversion in human HeLa cells assessed as belinostat level after 3 days by UHPLC-MS/MS analysis; assay type: ADME, cell-based; conditions: 72 h; procedure, shortened: as §1
[26] = system: MDA-MB-231; experiment: Prodrug conversion in human MDA-MB-231 cells assessed as (E)-3-((3-(3-(N-phenylsulfamoyl)phenyl)acrylamidooxy)methyl)phenylboronic acid level after 2 days by UHPLC-MS/MS analysis; assay type: ADME, cell-based; conditions: mda-mb-231, 48 h; procedure, shortened: as §1
[27] = system: HeLa; experiment: Prodrug conversion in human HeLa cells assessed as belinostat level after 2 days by UHPLC-MS/MS analysis; assay type: ADME, cell-based; conditions: 48 h; procedure, shortened: as §1
[28] = system: HeLa; experiment: Prodrug conversion in human HeLa cells assessed as (E)-3-((3-(3-(N-phenylsulfamoyl)phenyl)acrylamidooxy)methyl)phenylboronic acid level after 5 days by UHPLC-MS/MS analysis; assay type: ADME, cell-based; conditions: 120 h; procedure, shortened: as §1
[29] = system: HeLa; experiment: Prodrug conversion in human HeLa cells assessed as belinostat level after 1 day by UHPLC-MS/MS analysis; assay type: ADME, cell-based; conditions: 24 h; procedure, shortened: as §1
[30] = system: MDA-MB-231; experiment: Prodrug conversion in human MDA-MB-231 cells assessed as (E)-3-((3-(3-(N-phenylsulfamoyl)phenyl)acrylamidooxy)methyl)phenylboronic acid level after 6 days by UHPLC-MS/MS analysis; assay type: ADME, cell-based; conditions: mda-mb-231, 144 h; procedure, shortened: as §1
[31] = system: HeLa; experiment: Prodrug conversion in human HeLa cells assessed as (E)-3-((3-(3-(N-phenylsulfamoyl)phenyl)acrylamidooxy)methyl)phenylboronic acid level after 1 day by UHPLC-MS/MS analysis; assay type: ADME, cell-based; conditions: 24 h; procedure, shortened: as §1
[32] = system: HeLa; experiment: Prodrug conversion in human HeLa cells assessed as belinostat level after 6 days by UHPLC-MS/MS analysis; assay type: ADME, cell-based; conditions: 144 h; procedure, shortened: as §1
[33] = system: MDA-MB-231; experiment: Prodrug conversion in human MDA-MB-231 cells assessed as belinostat level after 5 days by UHPLC-MS/MS analysis; assay type: ADME, cell-based; conditions: mda-mb-231, 120 h; procedure, shortened: as §1
[34] = system: MDA-MB-231; experiment: Prodrug conversion in human MDA-MB-231 cells assessed as (E)-3-((3-(3-(N-phenylsulfamoyl)phenyl)acrylamidooxy)methyl)phenylboronic acid level after 1 day by UHPLC-MS/MS analysis; assay type: ADME, cell-based; conditions: mda-mb-231, 24 h; procedure, shortened: as §1
[35] = system: MDA-MB-231; experiment: Prodrug conversion in human MDA-MB-231 cells assessed as (E)-3-((3-(3-(N-phenylsulfamoyl)phenyl)acrylamidooxy)methyl)phenylboronic acid level after 4 days by UHPLC-MS/MS analysis; assay type: ADME, cell-based; conditions: mda-mb-231, 96 h; procedure, shortened: as §1
[36] = system: HeLa; experiment: Prodrug conversion in human HeLa cells assessed as belinostat level after 4 days by UHPLC-MS/MS analysis; assay type: ADME, cell-based; conditions: 96 h; procedure, shortened: as §1
[37] = system: MDA-MB-231; experiment: Prodrug conversion in human MDA-MB-231 cells assessed as belinostat level after 4 days by UHPLC-MS/MS analysis; assay type: ADME, cell-based; conditions: mda-mb-231, 96 h; procedure, shortened: as §1
[38] = system: HeLa; experiment: Prodrug conversion in human HeLa cells assessed as belinostat level after 5 days by UHPLC-MS/MS analysis; assay type: ADME, cell-based; conditions: 120 h; procedure, shortened: as §1

IC50 [1]: 96 nM
IC50 [3]: 77 nM
concentration at 528 h [4]: 23.4 ng/g
IC50 [5]: 62 nM
IC50 [12]: 87 nM
Structure (SMILES): O=C(/C=C/c1cccc(S(=O)(=O)Nc2ccccc2)c1)NO [BELINOSTAT]
Activity [2]: Non-Toxic
T/C [6]: 22.3%
inhibition in vivo at 10 mg/kg [7]: 77.7%
Activity [8]: 167 mm3
Activity [9]: Non-Toxic
Activity [10]: 194 mm3
Activity [11]: 167 mg

Drug metabolism [13]: Metabolite_Detected
Drug metabolism [14]: Metabolite_Detected
Structure (SMILES): O=C(/C=C/c1cccc(S(=O)(=O)Nc2ccccc2)c1)NOCc1ccc(B(O)O)cc1

IC50 [3]: 6580 nM
IC50 [5]: 2200 nM
IC50 [12]: 12900 nM
Structure (SMILES): O=C(/C=C/c1cccc(S(=O)(=O)Nc2ccccc2)c1)NOCc1cccc(B(O)O)c1

Drug metabolism [15]: Metabolite_Notdetected
Drug metabolism [16]: 199 ng/mL
Drug metabolism [17]: Metabolite_Notdetected
IC50 [3]: 3600 nM
Drug metabolism [18]: Metabolite_Notdetected
Drug metabolism [19]: 147.9 ng/mL
Drug metabolism [20]: 134.7 ng/mL
Drug metabolism [21]: 188.6 ng/mL
Drug metabolism [22]: 66.6 ng/mL
Drug metabolism [23]: 168.5 ng/mL
Drug metabolism [24]: Metabolite_Notdetected
IC50 [5]: 2030 nM
Drug metabolism [25]: Metabolite_Notdetected
Drug metabolism [26]: 262.9 ng/mL
Drug metabolism [27]: Metabolite_Notdetected
Drug metabolism [28]: 97.2 ng/mL
Drug metabolism [29]: Metabolite_Notdetected
Drug metabolism [30]: 155.8 ng/mL
Drug metabolism [31]: 303.2 ng/mL
Drug metabolism [32]: Metabolite_Notdetected
Drug metabolism [33]: Metabolite_Notdetected
Drug metabolism [34]: 359.1 ng/mL
Drug metabolism [35]: 198.8 ng/mL
Drug metabolism [36]: Metabolite_Notdetected
Drug metabolism [37]: Metabolite_Notdetected
IC50 [12]: 8320 nM
Drug metabolism [38]: Metabolite_Notdetected
Structure (SMILES): CC1(C)OB(c2cccc(CONC(=O)/C=C/c3cccc(S(=O)(=O)Nc4ccccc4)c3)c2)OC1(C)C
